Values joined by “and” are separate entries in the source; they are usually repeats but may differ in a detail not shown here. Equal entries are not always repeated.
Assays:
Mus musculus [1] = assay: Biodistribution was measured in mice heart 60 minutes after intravenous injection of [125I]-labeled styrylbenzene.; assay type: ADME, organism-based; settings: in vivo, 1 h
Outline: (§1)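 ICR mice (2-3 months old, 20-30 g) under ether anesthesia received 5-10 µCi ¹²⁵I tracer in 0.15 mL saline by tail-vein injection. Animals were killed by cardiac excision at set times post-injection. Organs were removed, weighed and γ-counted. Values are % dose per organ against diluted injectate aliquots, taking blood and muscle as 7% and 40% of body weight. Mean of 3-4 mice ± SD.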

Mus musculus [2] = assay: Biodistribution was measured in mice kidney 30 minutes after intravenous injection of [125I]-labeled styrylbenzene.; assay type: ADME, organism-based; settings: in vivo, 0.5 h; outline: as §1
Mus musculus [3] = assay: Biodistribution was measured in mice kidney 5 minutes after intravenous injection of [125I]-labeled styrylbenzene.; assay type: ADME, organism-based; settings: in vivo; outline: as §1
Mus musculus [4] = assay: Biodistribution was measured in mice kidney 60 minutes after intravenous injection of [125I]-labeled styrylbenzene.; assay type: ADME, organism-based; settings: in vivo, 1 h; outline: as §1
Mus musculus [5] = assay: Biodistribution was measured in mice liver 30 minutes after intravenous injection of [125I]-labeled styrylbenzene.; assay type: ADME, organism-based; settings: in vivo, 0.5 h; outline: as §1
Mus musculus [6] = assay: Biodistribution was measured in mice liver 5 minutes after intravenous injection of [125I]-labeled styrylbenzene.; assay type: ADME, organism-based; settings: in vivo; outline: as §1
Mus musculus [7] = assay: Biodistribution was measured in mice liver 60 minutes after intravenous injection of [125I]-labeled styrylbenzene.; assay type: ADME, organism-based; settings: in vivo, 1 h; outline: as §1
Mus musculus [8] = assay: Biodistribution was measured in mice muscle 30 minutes after intravenous injection of [125I]-labeled styrylbenzene.; assay type: ADME, organism-based, Muscle tissue; settings: in vivo, 0.5 h; outline: as §1
Mus musculus [9] = assay: Biodistribution was measured in mice muscle 5 minutes after intravenous injection of [125I]-labeled styrylbenzene.; assay type: ADME, organism-based, Muscle tissue; settings: in vivo; outline: as §1
Mus musculus [10] = assay: Biodistribution was measured in mice muscle 60 minutes after intravenous injection of [125I]-labeled styrylbenzene.; assay type: ADME, organism-based, Muscle tissue; settings: in vivo, 1 h; outline: as §1
Mus musculus [11] = assay: Biodistribution was measured in mice skin 30 minutes after intravenous injection of [125I]-labeled styrylbenzene.; assay type: ADME, organism-based, Zone of skin; settings: in vivo, 0.5 h; outline: as §1
Mus musculus [12] = assay: Biodistribution was measured in mice skin 5 minutes after intravenous injection of [125I]-labeled styrylbenzene.; assay type: ADME, organism-based, Zone of skin; settings: in vivo; outline: as §1
Mus musculus [13] = assay: Biodistribution was measured in mice skin 60 minutes after intravenous injection of [125I]-labeled styrylbenzene.; assay type: ADME, organism-based, Zone of skin; settings: in vivo, 1 h; outline: as §1
Mus musculus [14] = assay: Biodistribution was measured in mice spleen 30 minutes after intravenous injection of [125I]-labeled styrylbenzene.; assay type: ADME, organism-based; settings: in vivo, 0.5 h
Outline: (§2)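 ICR mice (2-3 months old, 20-30 g) under ether anesthesia; 0.15 mL saline containing 5-10 µCi ¹²⁵I tracer injected into tail vein. Sacrifice by cardiac excision at set times; organs removed, weighed, γ-counted. Expressed as % dose per organ versus diluted aliquots of injectate. Mean of three or four mice ± SD.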

Mus musculus [15] = assay: Biodistribution was measured in mice spleen 5 minutes after intravenous injection of [125I]-labeled styrylbenzene.; assay type: ADME, organism-based; settings: in vivo; outline: as §2
Mus musculus [16] = assay: Biodistribution was measured in mice spleen 60 minutes after intravenous injection of [125I]-labeled styrylbenzene.; assay type: ADME, organism-based; settings: in vivo, 1 h; outline: as §2
Mus musculus [17] = assay: Biodistribution was measured in mice blood 30 minutes after intravenous injection of [125I]-labeled styrylbenzene.; assay type: ADME, organism-based; settings: in vivo, 0.5 h; outline: as §1
Mus musculus [18] = assay: Biodistribution was measured in mice blood 5 minutes after intravenous injection of [125I]-labeled styrylbenzene.; assay type: ADME, organism-based; settings: in vivo; outline: as §1
Mus musculus [19] = assay: Biodistribution was measured in mice lung 30 minutes after intravenous injection of [125I]-labeled styrylbenzene.; assay type: ADME, organism-based; settings: in vivo, 0.5 h; outline: as §1
Mus musculus [20] = assay: Biodistribution was measured in mice lung 5 minutes after intravenous injection of [125I]-labeled styrylbenzene.; assay type: ADME, organism-based; settings: in vivo; outline: as §1
Mus musculus [21] = assay: Biodistribution was measured in mice lung 60 minutes after intravenous injection of [125I]-labeled styrylbenzene.; assay type: ADME, organism-based; settings: in vivo, 1 h; outline: as §1
Mus musculus [22] = assay: Biodistribution was measured in mice brain 5 minutes after intravenous injection of [125I]-labeled styrylbenzene; assay type: ADME, organism-based; settings: in vivo; outline: as §1
Mus musculus [23] = assay: Biodistribution was measured in mice brain 60 minutes after intravenous injection of [125I]-labeled styrylbenzene; assay type: ADME, organism-based; settings: in vivo, 1 h; outline: as §1
Mus musculus [24] = assay: Biodistribution was measured in mice heart 30 minutes after intravenous injection of [125I]-labeled styrylbenzene.; assay type: ADME, organism-based; settings: in vivo, 0.5 h; outline: as §1
Mus musculus [25] = assay: Biodistribution was measured in mice heart 5 minutes after intravenous injection of [125I]-labeled styrylbenzene.; assay type: ADME, organism-based; settings: in vivo; outline: as §1
Mus musculus [26] = assay: Biodistribution was measured in mice blood 60 minutes after intravenous injection of [125I]-labeled styrylbenzene.; assay type: ADME, organism-based; settings: in vivo, 1 h; outline: as §1
Mus musculus [27] = assay: Biodistribution was measured in mice brain 30 minutes after intravenous injection of [125I]-labeled styrylbenzene; assay type: ADME, organism-based; settings: in vivo, 0.5 h; outline: as §1
[28] = target: T1, Amyloid-beta precursor protein (Homo sapiens, UniProt P05067); assay: Inhibition constant for amyloid beta compared to [125I]TZDM
Outline: (§3)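 Aβ(1-40) or Aβ(1-42) aggregated at 0.5 or 0.25 mg/mL respectively in pH 7.4 buffer (10 mM sodium phosphate, 1 mM EDTA), 37 °C, 36-42 h with shaking. Competition against ¹²⁵I radioligand with fibrils 10-50 nM (final), 10% EtOH, 1 mL. Incubation 3 h room temperature. Bound ligand collected by GF/B filtration, γ-counted. Ki by nonlinear regression. Mean ± SEM, three experiments in duplicate.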

[29] = target: T1, Amyloid-beta precursor protein; assay: Inhibition constant for aggregates of amyloid beta compared to [125I]IMSB; outline: as §3

T1 sequence (P05067 whole entry): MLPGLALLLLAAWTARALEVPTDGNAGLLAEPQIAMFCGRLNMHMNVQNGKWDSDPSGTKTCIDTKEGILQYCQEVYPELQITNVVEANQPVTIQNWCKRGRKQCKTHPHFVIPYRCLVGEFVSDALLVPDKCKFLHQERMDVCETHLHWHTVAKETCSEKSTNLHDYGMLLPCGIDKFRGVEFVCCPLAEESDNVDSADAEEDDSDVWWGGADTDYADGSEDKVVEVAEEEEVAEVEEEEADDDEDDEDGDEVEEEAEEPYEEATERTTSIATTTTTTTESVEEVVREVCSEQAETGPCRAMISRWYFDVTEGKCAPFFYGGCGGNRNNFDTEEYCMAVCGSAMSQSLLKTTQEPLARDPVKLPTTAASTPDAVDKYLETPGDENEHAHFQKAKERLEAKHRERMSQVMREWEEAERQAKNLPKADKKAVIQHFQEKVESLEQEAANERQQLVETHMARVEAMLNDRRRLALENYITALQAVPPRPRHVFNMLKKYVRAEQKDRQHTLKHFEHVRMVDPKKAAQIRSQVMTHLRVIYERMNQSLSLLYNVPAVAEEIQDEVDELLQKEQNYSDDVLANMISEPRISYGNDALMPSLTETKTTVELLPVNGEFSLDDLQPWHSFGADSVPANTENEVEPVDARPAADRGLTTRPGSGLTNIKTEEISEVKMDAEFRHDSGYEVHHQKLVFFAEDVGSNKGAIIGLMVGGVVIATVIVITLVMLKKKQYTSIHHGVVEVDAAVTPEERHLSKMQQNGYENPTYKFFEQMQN

Dose/organ (Mus musculus [1]): 0.12%
Dose/organ (Mus musculus [2]): 0.46%
Dose/organ (Mus musculus [3]): 1.31%
Dose/organ (Mus musculus [4]): 0.23%
Dose/organ (Mus musculus [5]): 24.47%
Dose/organ (Mus musculus [6]): 47.85%
Dose/organ (Mus musculus [7]): 6.14%
Dose/organ (Mus musculus [8]): 1.82%
Dose/organ (Mus musculus [9]): 3.16%
Dose/organ (Mus musculus [10]): 1.3%
Dose/organ (Mus musculus [11]): 1.44%
Dose/organ (Mus musculus [12]): 1.56%
Dose/organ (Mus musculus [13]): 1.02%
Dose/organ (Mus musculus [14]): 0.07%
Dose/organ (Mus musculus [15]): 0.17%
Dose/organ (Mus musculus [16]): 0.03%
Dose/organ (Mus musculus [17]): 5.19%
Dose/organ (Mus musculus [18]): 22.52%
Dose/organ (Mus musculus [19]): 0.31%
Dose/organ (Mus musculus [20]): 0.89%
Dose/organ (Mus musculus [21]): 0.16%
Dose/organ (Mus musculus [22]): 0.14%
Dose/organ (Mus musculus [23]): 0.02%
Dose/organ (Mus musculus [24]): 0.18%
Dose/organ (Mus musculus [25]): 0.43%
Dose/organ (Mus musculus [26]): 2.17%
Dose/organ (Mus musculus [27]): 0.03%
Ki [28]: > 1000 nM
Ki [29]: 0.17 nM and 0.8 nM
SMILES: COc1ccc(/C=C/c2ccc(/C=C/c3ccc(OC)c(C(=O)O)c3)c(I)c2)cc1C(=O)O
